Compound activity: PubChem, several laboratories
T cell modulator: modulates CD8 T cell binding to vesicles. response (vesicle binding), % at 7 µM. hit rate 0.068% among 330,000. 2C CD8+ T cell-vesicle binding, flow cytometry; stronger effect = lower value;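 active = response, share of CD8 T cells binding vesicles, and their 90th percentile fluorescence all below set limits, cut at about 80% in these data, passing the limit was not always enough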;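 also: values below 100% mean blocked vesicle binding to the CD8+ T cells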
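Benchmarks: naked versus QL9-loaded vesicles / Assay system: purified 2C TCR transgenic mouse naive CD8+ T cells / Technique: high-throughput flow cytometry with anti-B7-1 and anti-CD8 staining / Timing: Cell–vesicle co-incubation 1.5 h at 37 °C, staining 20 min on ice / Read-out: percent CD8+ FL2 mean versus row control / Probe or stimulus: QL9-loaded Drosophila micro-vesicles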
Vif inh: blocks HIV Vif function; AID 602346; inhibition, % at 7.49 µM; hit rate 0.35% among 340,000; HEK293T cells, Vif self-association by quenched fluorescence, imaging, 24 h; in the data active = inhibition above about 50%, passing the limit was not always enough; inconclusive = no clear call, values can overlap the other calls; inactive = below about 31%
Myeloid diff MLP: myeloid differentiation induction; AID 624256; hit rate 1% among 360,000; ER-HoxA9 myeloid progenitors, lysozyme-GFP differentiation, flow cytometry; calls only at 10 µM;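 active = normalized GFP-positive differentiation at or above the plate's own cutoff, the solvent-only control mean plus 3 SD; inconclusive = no clear call, values can overlap the other calls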;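 also: cells exposed to compound for four days before flow analysis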
CASP6 VEID inh: inhibitors of human caspase-6; P55212; purified caspase-6, Z-VEID-R110 cleavage fluorescence; inhibition, % at 12.5 µM; hit rate 0.53% among 350,000; AID 686996;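 active = mean inhibition across replicates at least about 35%, with every replicate also reaching that limit, limit read from the data; inconclusive = only one of the two criteria met; inactive = neither criterion met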;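 also: 0% = median of neutral control wells and 100% = no fluorescence left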
Target sequence (P55212 24-179 limits assumed): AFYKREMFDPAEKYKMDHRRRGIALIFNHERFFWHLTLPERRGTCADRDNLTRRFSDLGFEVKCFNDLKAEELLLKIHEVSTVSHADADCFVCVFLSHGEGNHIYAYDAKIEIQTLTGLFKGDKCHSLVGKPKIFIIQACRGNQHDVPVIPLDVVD
Target sequence (P55212 194-293 limits assumed): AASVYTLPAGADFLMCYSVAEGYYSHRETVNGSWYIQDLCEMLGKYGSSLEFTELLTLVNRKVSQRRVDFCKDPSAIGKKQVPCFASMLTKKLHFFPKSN
Starred values were filed as active, the others as inactive; i = inactive; ? = inconclusive; · = no result given; + = active, no number; ! = a repeat was not active. The list is not random: actives were taken first. Their share in the collection is about 1.4%.

SMILES	T cell modulator	Vif inh	Myeloid diff MLP	CASP6 VEID inh
NCC[C@H]1CC[C@@H](NC(=O)C2CC2)[C@@H](CO)O1	·	·	·	0.9
COCC#Cc1cnc2c(c1)C(=O)N([C@@H](C)CO)C[C@@H](C)[C@@H](CN(C)C(=O)Nc1cccc(F)c1)O2	·	·	·	-1.2
Cc1cccc(-c2ccc([C@@H]3[C@@H](CO)N4C(=O)CN(C(=O)Cc5ccccn5)C[C@H]34)cc2)c1	·	·	·	0.9
Cc1cccc2sc(NC(=O)c3ccc(OCC4CCCO4)cc3)nc12 (centres undefined)	487.7	-7.4	i	-1.6
C[C@@H](NC(=O)C[C@H]1C[C@H]2c3cc(NC(=O)CC4CC4)ccc3O[C@H]2[C@@H](CO)O1)c1ccccc1	·	·	·	-0.9
COc1ccc(C(C)=O)cc1Cn1c(C)c(C(=O)NCc2ccc(C(C)C)cc2)sc1=O	·	-4.8	+	-1.4
O=C(Nc1ccccc1)NN(C(=O)CCl)c1ccccc1	158.3	5.7	i	49.6*
CCCCn1c(SCC(=O)Nc2nnc(C(C)C)s2)nc2c1c(=O)n(C)c(=O)n2C	476.7	52.0*	i	·
COc1ccc(NC(=O)c2ccc(C)o2)c([N+](=O)[O-])c1	97.7	1.3	i	·
CCCC(=O)Nc1ccc2c(c1)OC[C@H](C)N(Cc1nccs1)C[C@@H](C)[C@@H](OC)CN(C)C2=O	·	·	·	-1.2
COc1cc(/C=C/c2sc3ccccc3[n+]2CCCS(=O)(=O)[O-])ccc1O	617.5	5.7	i	6.4
COc1ccc(NC(=O)N2C[C@@H]3N[C@H](C2)[C@@H]3c2ccc(-c3ccc(OC)cc3)cc2)cc1	·	·	·	2.1
CCOC(=O)C1CCN(C(=O)c2ccc3c(c2)OCCO3)CC1	383.8	4.7	i	-3.7
COc1ccc(/C=C2\N=C(C)OC2=O)cc1OC(C)=O	178.6	-0.3	i	3.3
CC(C)OC(=O)c1cc(C(=O)c2cc(F)ccc2O)coc1=N	464.7	-7.1	+	·
O=C1Nc2ccccc2Oc2cc([N+](=O)[O-])cc(Oc3ccccc3)c21	195.0	3.9	+	·
CCC(=O)N(C)C[C@@H]1Oc2cc(C#Cc3ccncc3)ccc2S(=O)(=O)N([C@@H](C)CO)C[C@@H]1C	·	·	·	0.0
COc1ccccc1C(O)(C(=O)NN(C(=O)c1ccccc1)c1ccccc1C)c1cccs1 (centres undefined)	186.1	52.1*	i	·
NNC(=O)c1csc(-c2ccc(C(F)(F)F)cc2Cl)n1	476.6	-9.0	+	-0.8
COc1ccc(CN2CCC(C(=O)NC(C)c3cccc4ccccc34)CC2)cc1 (centres undefined)	·	·	i	·
Cc1ccccc1S(=O)(=O)N1CC(=O)N2[C@@H](CO)[C@H](c3ccc(C#CC4CC4)cc3)[C@@H]2C1	·	·	·	-1.8
C[C@H](CO)N1C[C@H](C)[C@H](CN(C)C)Oc2ncc(-c3cccc(F)c3)cc2C1=O	·	·	·	-1.3
CCOn1c(=O)c(C)[n+]([O-])c2ccccc21	401.7	?	i	·
Cc1cccn2c(=O)c(C=O)c(NCc3ccccc3)nc12	427.4	4.7	+	-2.6
COc1ccccc1C(=O)NC(=S)Nc1ccc(S(=O)(=O)N2CCN(C)CC2)cc1	0.0*	6.9	i	2.4
SMILES	T cell modulator	Vif inh	Myeloid diff MLP	CASP6 VEID inh
COc1ccc(CN2C(=O)c3ccccc3C2=O)cc1	201.7	62.2*	i	-0.6
CC(C)NC(=O)N(C)C[C@@H]1OCCCC[C@H](C)Oc2ccc(N(C)C)cc2C(=O)N([C@H](C)CO)C[C@@H]1C	·	·	·	-2.9
O=C(OCc1cccc(Cl)c1)c1cc(S(=O)(=O)N2CCCCC2)ccc1N1CCOCC1	0.0	·	+	2.4
Fc1ccc(NCc2n[nH]c(=S)n2Cc2ccccc2)cc1	444.7	62.3*	i	·
NC1=C(Cl)C(=O)c2ccc(S(N)(=O)=O)cc2C1=O	·	0.4	?	99.8*
N#CC1(c2ccccc2)CCC(=O)N1c1ccccc1 (centres undefined)	986.6	1.2	i	-5.7
Cc1cc(N)ccc1-c1cc2ccccc2oc1=O	383.9	51.7*	i	1.1
C[C@@H]1CN([C@@H](C)CO)S(=O)(=O)c2ccc(-c3ccc(C#N)cc3)cc2O[C@@H]1CN(C)Cc1ccccn1	·	0.8	i	44.7*!
O=C(N[C@@H]1CC[C@@H](CC(=O)N2CCc3ccccc3C2)O[C@H]1CO)C1CCOCC1	·	·	·	0.8
O=C1/C(=C\c2ccc(-c3ccccc3Cl)o2)SC(=S)N1CC1CCCO1 (centres undefined)	141.8	4.0	i	·
COC(=O)c1ccc(NCc2c(O)ccc(O)c2Br)cc1Cl	·	69.7*	i	2.5
O=C(C[C@H]1C[C@@H]2c3cc(NC(=O)c4cccnc4)ccc3O[C@@H]2[C@H](CO)O1)NCc1cccnc1	·	·	·	-5.2
COC(=O)c1ccccc1COn1c(=O)c[n+]([O-])c2ccccc21	332.3	6.6	+	·
COc1ccc(C=O)cc1COc1c(F)c(F)cc(F)c1F	238.9	-7.9	+	·
O=C(Nc1ccc(F)cc1)N[C@@H]1C[C@@H]2O[C@H](CO)CC[C@@H]2O[C@@H]1CCc1ccc(-c2ccccc2)cc1	·	·	·	0.6
CCOc1ccc(C(=O)CCC(=O)N2CCN(c3ccc(O)cc3)CC2)cc1	623.4	11.5	+	-1.2
C[C@@H]1CN([C@@H](C)CO)C(=O)c2cc(C#Cc3ccccc3F)cnc2O[C@H]1CN(C)C(=O)c1ccc2c(c1)OCO2	·	·	·	2.3
O=C(N/N=C/C1CC=CCC1)c1ccc(Cl)cc1O (centres undefined)	435.3	-5.7	i	62.3*
CNC[C@@H]1Oc2cc(C#CC3CCCC3)ccc2S(=O)(=O)N([C@@H](C)CO)C[C@H]1C	·	·	·	0.5
CCCCCCCCCn1c2c(c(=N)c3c1CCC3)CCC2	321.5	-5.9	·	·
CCCNC(=O)C[C@H]1CC[C@@H]2[C@H](COc3ccc(NC(=O)c4ccc5c(c4)OCO5)cc3C(=O)N2C)O1	·	·	·	2.0
Cc1cc(Br)c(NC(=O)c2c(-c3c(Cl)cccc3Cl)noc2C)c(Br)c1	26.2*	-0.3	i	·
COc1ccccc1CNC(=O)C1CCC(CNS(=O)(=O)c2cccs2)CC1 (centres undefined)	187.6	54.9*	i	-3.9
C[C@H](CO)N1C[C@H](C)[C@@H](CN(C)S(=O)(=O)c2ccc3c(c2)OCCCO3)OCc2cn(nn2)CCCC1=O	·	0.8	i	47.0*!
C[C@@H]1CN([C@@H](C)CO)C(=O)c2cccc(NC(=O)NC3CCCCC3)c2O[C@H]1CN(C)Cc1ccc(C(F)(F)F)cc1	·	·	·	-0.8
CCCC#Cc1ccc2c(c1)O[C@H](CN(C)Cc1ccncc1)[C@@H](C)CN([C@@H](C)CO)S2(=O)=O	·	·	·	-0.4
CN1CCN(C2=C(NS(=O)(=O)c3cccs3)C(=O)c3ccccc3C2=O)CC1	416.7	-1.4	i	47.1*
